The values that follow come from ChEMBL document CHEMBL1141807, “New phenolic and quinone-methide triterpenes from Maytenus amazonica” (J Nat Prod, 1999).

Assay [1] has as its system P388. Kind of assay: Cytotoxicity against mouse P388 ATCC CCL-46 cells. The assay is classed as functional, cell-based. In short, it runs like this:
(§1)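 Lines maintained in log-phase growth in EMEM/neaa with 5% fetal calf serum, 10-2 M sodium bicarbonate, 0.1 g/L penicillin G and 0.1 g/L streptomycin sulfate. P-388 grown as suspension culture; A-549, HT-29 and MEL-28 as monolayers. Compounds dissolved in DMSO–MeOH (1:9). Read-out IC50 in µg/mL.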

Assay [2] relates to A549. Put plainly: Cytotoxicity against human A549 ATCC CCl-185 cells. The assay is classed as functional, cell-based. In short, it runs like this: as §1
In assay [3] the test system is HT-29. Put plainly: Cytotoxicity against human HT-29 ATCC HTB-38 cells. The assay is classed as functional, cell-based. In short, it runs like this:
as §1

The nature of assay [4]: Cytotoxicity against human SK MEL28 ATCC HTB-72 cells. The assay is classed as functional, cell-based. Conditions: SK-MEL-28. In short, it runs like this: as §1
Assay [5] has as its target Aldo-keto reductase family 1 member B1 (Homo sapiens, UniProt P15121). Kind of assay: Inhibition of human recombinant aldose reductase. In short, it runs like this: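 Recombinant human aldose reductase, purified by a published method. In vitro inhibition measured by a modified version of that method. Values given as IC50 in µg/mL.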

Converted amounts (≈) assume the structure as drawn.

Regarding `Cc1c(O)c(O)cc2c1C(=O)C[C@@H]1[C@@]2(C)CC[C@@]2(C)[C@@H]3C[C@@H](C)C(=O)C[C@]3(C)CC[C@]12C`, the IC50 is 5 µg/mL (≈ 11.4 µM) in assay [1]; 5 µg/mL (≈ 11.4 µM) in assay [2]; 10 µg/mL (≈ 22.8 µM) in assay [3]; 10 µg/mL (≈ 22.8 µM) in assay [4]; 57 µM in assay [5].

In the case of `C[C@@H]1C[C@@H]2[C@@](C)(CC[C@@]3(C)[C@@]2(C)CC=C2c4cc(O)c(O)c(C=O)c4C=C[C@]23C)CC1=O`, the IC50 in assay [1] is 10 µg/mL (≈ 23 µM); in assay [2], 10 µg/mL (≈ 23 µM); in assay [3], 10 µg/mL (≈ 23 µM); in assay [4] it was 10 µg/mL (≈ 23 µM); in assay [5] it was 57.5 µM.

Consider `CC1=C(O)C(=O)C=C2C1=C[C@H](O)[C@@H]1[C@@]2(C)CC[C@@]2(C)[C@@H]3C[C@@H](C)C(=O)C[C@]3(C)CC[C@]12C`, for which the IC50 in assay [1] is 5 µg/mL (≈ 11.4 µM); in assay [2], 5 µg/mL (≈ 11.4 µM); in assay [3] it was 5 µg/mL (≈ 11.4 µM); in assay [4] it was 5 µg/mL (≈ 11.4 µM); in assay [5] it was 57 µM.

For the compound `CC1=C(O)C(=O)C=C2C1=CC(=O)[C@@H]1[C@@]2(C)CC[C@@]2(C)[C@@H]3C[C@@H](C)C(=O)C[C@]3(C)CC[C@]12C` [AMAZOQUINONE], the half-maximal inhibitory concentration (IC50) in assay [1] was 2.5 µg/mL (≈ 5.73 µM); in assay [2] it was 5 µg/mL (≈ 11.5 µM); in assay [3] it was 5 µg/mL (≈ 11.5 µM); in assay [4], 5 µg/mL (≈ 11.5 µM); in assay [5], 57.3 µM.
